pIC50: −log10 of the molar value.
Key:
[1] = Cytotoxicity against human Hep3B cells by MTT assay; format: functional, cell-based, Hep 3B2
RAW264.7 [2] = experiment: Antiinflammatory activity in mouse RAW264.7 cells assessed as inhibition of LPS-induced COX2 protein expression at 10 uM by Western blotting analysis; format: functional
Summary of the method: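 RAW264.7 macrophages (ATCC) stimulated with LPS and treated at 10 μM. iNOS and COX-2 protein levels were quantified by immunoblot and expressed as % of LPS-only control cells (100%). Means ± SEM, n = 6.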

HepG2 = experiment: Cytotoxicity against human HepG2 cells by MTT assay; format: functional, cell-based
MCF7 = experiment: Cytotoxicity against human MCF7 cells by MTT assay; format: functional, cell-based
RAW264.7 [3] = experiment: Antiinflammatory activity in mouse RAW264.7 cells assessed as residual LPS-induced iNOS protein level at 10 uM by Western blotting analysis
[4] = test system: beta-actin protein expression; experiment: Toxicity in mouse RAW264.7 cells assessed as inhibition of beta-actin protein expression at 10 uM by Western blotting analysis; values are per cent of control
MDA-MB-231 = experiment: Cytotoxicity against human MDA-MB-231 cells by MTT assay; format: functional, cell-based

Structure (SMILES)	COX-2 expression (% of LPS control) at 10 µM (RAW264.7 [2]) [%]	residual iNOS protein level at 10 µM (RAW264.7 [3]) [%]	other results
COc1cccc2c1C(=O)c1c(O)c3c(c(O)c1C2=O)C[C@@](O)(C(=O)CO)C[C@@H]3O[C@H]1C[C@H](N)[C@H](O)[C@H](C)O1 [DOXORUBICIN]			pIC50 [1]: 6.15
CC1=C(C)C(=O)O[C@@H]([C@@H](C)[C@H]2CC[C@H]3[C@@H]4CCC5=CC(=O)C=C[C@]5(C)[C@H]4CC[C@]23C)C1 [MINABEOLIDE 1]	18.3	9.6	pIC50 (HepG2): 5.28; pIC50 (MCF7): 4.73
CC(=O)OC[C@]12CC[C@H]3[C@@H](CCC4=CC(=O)C=C[C@@]43C)[C@@H]1CC[C@@H]2[C@H](C)[C@H]1CC(C)=C(C)C(=O)O1 [MINABEOLIDE 2]	51.2	45.7	
C[C@@H]([C@H]1CC[C@H]2[C@@H]3CCC4=CC(=O)C=C[C@]4(C)[C@H]3CC[C@]12C)[C@H]1CC[C@H](C)C(=O)O1 [MINABEOLIDE 4]	22.4	23.2	
CC(=O)OC[C@]12CC[C@H]3[C@@H](CCC4=CC(=O)C=C[C@@]43C)[C@@H]1CC[C@@H]2[C@H](C)[C@H]1CC[C@H](C)C(=O)O1 [MINABEOLIDE 5]	31.3	6.3	
CC1=C(C)C(=O)O[C@@H]([C@@H](C)[C@H]2CC[C@H]3[C@@H]4CCC5=CC(=O)C=C[C@]5(C)[C@H]4CC[C@]23C=O)C1 [PARAMINABEOLIDE A]		11	pIC50 (HepG2): 5.10; residual activity at 10 µM [4]: 66.5%
CC(=O)OC[C@]12CC[C@H]3[C@@H](CCC4=CC(=O)C=C[C@@]43C)[C@@H]1CC[C@@H]2[C@H](C)[C@H]1C[C@H](C)[C@H](C)C(=O)O1 [PARAMINABEOLIDE B]		7.3	pIC50 (MDA-MB-231): 4.71; pIC50 (MCF7): 4.83
CC(=O)OC[C@]12CC[C@H]3[C@@H](CCC4=CC(=O)C=C[C@@]43C)[C@@H]1CC[C@@H]2[C@H](C)[C@H](O)[C@@H]1OC(=O)[C@H](C)[C@H]1C [PARAMINABEOLIDE C]		37.9	
C[C@H]([C@H](O)[C@@H]1OC(=O)[C@H](C)[C@@H]1C)[C@H]1CC[C@H]2[C@@H]3CCC4=CC(=O)C=C[C@]4(C)[C@H]3CC[C@]12C [PARAMINABEOLIDE D]		43.3	

Source: ChEMBL document CHEMBL1782008, “Paraminabeolides A-F, cytotoxic and anti-inflammatory marine withanolides from the soft coral Paraminabea acronocephala” (J Nat Prod, 2011)
